Blank lines part the entries; values can stand above or below the molecule they belong to.
How the values were obtained:
[1] = test system: HCV genotype 1 (GT-1); conditions: triple combination with Peg-IFN/RBV, genotype-1 naive patients; cited from earlier work
[2] = test system: HCV GT-1a H77 subgenomic replicon; assay: Stable HCV GT-1a H77 subgenomic replicon assay; format: cell-based, Hepatitis C virus; conditions: for Plasma Shift fold: EC50 with 40% human serum vs without, GT-1a and GT-1b
[3] = test system: HCV GT-1b Con1 subgenomic replicon; assay: Stable HCV GT-1b Con1 subgenomic replicon assay; format: cell-based, Hepatitis C virus
[4] = test system: HCV GT-1b Con1 subgenomic replicon; conditions: genotype not given; cited from earlier work
[5] = test system: GT-1b Con1 transient replicon with NS5B clinical isolates; assay: Transient HCV replicon assay, panel of GT-1b NS5B clinical isolates; format: cell-based; conditions: Hepatitis C virus, GT1B, read-out: mean EC50, GT 1b panel, geometric mean
[6] = Pharmacokinetics in rat; format: in vivo, Male Wistar/Han (CRL:WI) rats; conditions: male, Wistar/Han (CRL:WI), plasma, po
[7] = Pharmacokinetics in dog; format: in vivo, Male beagle dogs; conditions: male, beagle, plasma, po
In short: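 Male beagle dogs with free access to food and water received a single oral dose of test compound by gavage in 2% Klucel LF in water. Blood was collected into EDTA tubes at typically 0.25, 0.5, 1, 2, 4, 6, 8 and 24 h post-dose. Plasma concentrations were measured by LC/MS/MS after protein precipitation with acetonitrile.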

SMILES: CC(C)(C)NC(=O)N[C@H](C(=O)N1C[C@H]2[C@@H]([C@H]1C(=O)NC(CC1CCC1)C(=O)C(N)=O)C2(C)C)C(C)(C)C (stereo partly drawn) [Boceprevir]
SVR rates [1]: ≤ 68%

SMILES: COc1c(/C=C/c2ccc(NS(C)(=O)=O)cc2)cc(-c2cc(F)c[nH]c2=O)cc1C(C)(C)C [Compound 7, reference compound]
EC50 ([2]; Hepatitis C virus, GT1A, read-out: GT-1a EC50): 8 nM
EC50 ([3]; Hepatitis C virus, GT1B, read-out: GT-1b EC50): 3 nM
activity in the HCV subgenomic replicon assay [4]: single digit nM

SMILES: CC(C)(C)c1cc(-c2cc(F)c[nH]c2=O)c2ncc(-c3ccc(NS(C)(=O)=O)cc3)cc2c1 [Compound 34]
drop in activity ([2]; desmethoxy analog vs 33, replicon GT-1a and GT-1b): 4-to 6 fold

SMILES: COc1c(C(C)(C)C)cc(-n2ccc(=O)[nH]c2=O)c2ncc(-c3ccc(NS(C)(=O)=O)cc3)cc12 [Compound 35, N-[4-[6-tert-Butyl-8-(2,4-dioxopyrimidin-1-yl)-5-methoxy-3-quinolyl]phenyl] methanesulfonamide]
Plasma Shift fold [2]: 1.7–2.2 fold

SMILES: COc1c(C(C)(C)C)cc(-n2ccc(=O)[nH]c2=O)c2ccc(-c3ccc(NS(C)(=O)=O)cc3)cc12 [Compound 36, N-[4-[7-tert-Butyl-5-(2,4-dioxopyrimidin-1-yl)-8-methoxy-2-naphthyl]phenyl] methanesulfonamide]
increase in potency against both genotypes with respect to quinoline 35 ([2]; replicon GT-1a and GT-1b): 2- to 3 fold

SMILES: COc1c(C(C)(C)C)cc(-c2ccc[nH]c2=O)c2ncc(-c3ccc(NS(C)(=O)=O)cc3)cc12 [Compound 39, N-[4-[6-tert-Butyl-5-methoxy-8-(2-oxo-1H-pyridin-3-yl)-3-quinolyl]phenyl] methanesulfonamide]
Plasma Shift fold [2]: 0.8–3.5 fold

SMILES: COc1ccc(-c2cc(C(C)(C)C)c(OC)c3cc(-c4ccc(NS(C)(=O)=O)cc4)cnc23)c(=O)[nH]1 [Compound 41, N-[4-[6-tert-Butyl-5-methoxy-8-(6-methoxy-2-oxo-1H-pyridin-3-yl)-3-quinolyl]phenyl] methanesulfonamide]
improvement in the 40% HS replicon assay ([2]; vs lead compound 7): 6 fold
EC50 [5]: 0.26 nM
concentration at 8 h [6]: 1220 nM
concentration at 8 h [7]: 1950 nM

SMILES: COc1c(C(C)(C)C)cc(N2CCCNC2=O)c2ncc(-c3ccc(NS(C)(=O)=O)cc3)cc12 [Compound 43]
decrease in potency against GT-1a ([2]; vs dihydrouracil 42): 14 fold
decrease in potency against GT-1b ([3]; vs dihydrouracil 42): 6 fold

SMILES: COc1c(C(C)(C)C)cc(-c2cn(C)c(=O)[nH]c2=O)c2ncc(-c3ccc(NS(C)(=O)=O)cc3)cc12 [Compound 44]
increase in potency against both genotypes with respect to quinoline 35 ([2]; replicon GT-1a and GT-1b): ~ 2 fold

concentration at 8 h [6]: 3500 nM
SMILES: COc1ccc(-c2cc(C(C)(C)C)c(OC)c3cc(N4CC[C@H](CNS(C)(=O)=O)C4)cnc23)c(=O)[nH]1 [Compound 50, N-[[(3S)-1-[6-tert-butyl-5-methoxy-8-(6-methoxy-2-oxo-1H-pyridin-3-yl)-3-quinolyl]pyrrolidin-3-yl]methyl]methanesulfonamide]

SMILES: COc1c(C2(C(F)F)CC2)cc(-n2ccc(=O)[nH]c2=O)c2ncc(-c3ccc(NS(C)(=O)=O)cc3)cc12 [Compound 53, N-[4-[6-[1-(Difluoromethyl)cyclopropyl]-8-(2,4-dioxopyrimidin-1-yl)-5-methoxy-3-quinolyl]phenyl]methanesulfonamide]
improvement in potency with respect to compounds 51 and 52 ([2]; replicon GT-1a and GT-1b): 3- to 9 fold

SMILES: CCC[C@H](NC(=O)[C@@H]1[C@H]2CCC[C@H]2CN1C(=O)[C@@H](NC(=O)[C@@H](NC(=O)c1cnccn1)C1CCCCC1)C(C)(C)C)C(=O)C(=O)NC1CC1 [Telaprevir]
SVR rates [1]: up to 75%

Source: PMC3954946 (Journal of medicinal chemistry, 2013)
